36 sequences from the EternaBench riboswitch data can be followed below.

For this series, the system named is MS2 coat protein. The series is described as follows: apparent Kd, MS2 coat protein; higher = weaker binding; RNA-MaP array; FMN 200 µM where present. In a few lines: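 Green signal from SNAP-549-labelled MS2 coat protein was normalised to red-channel RNA signal and to the median Fmax of control clusters. The protein was titrated from 0.7 or 1.5 nM, doubling to 3 µM, without and then with constant ligand, over designs transcribed by stalled E. coli RNA polymerase on Illumina sequencing-chip clusters, in 100 mM Tris-HCl pH 7.5, 80 mM KCl, 4 mM MgCl2, BSA, DTT, yeast tRNA and Tween-20. The apparent Kd is the median of filtered per-cluster binding-curve fits.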

Setting [1] is: designed as: OFF switch for flavin mononucleotide, no ligand.
[2] abbreviates: ligand present: flavin mononucleotide, designed as: OFF switch for flavin mononucleotide.
[3] abbreviates: designed as: ON switch for flavin mononucleotide, no ligand.
The mark [4] stands for this setting: ligand present: flavin mononucleotide, designed as: ON switch for flavin mononucleotide.

Take “UCUUAGUCAGGAUAUACAUGAGGAUCACCCAUGUAAAAUUUUAAUUUAAUUUUAAGGUGUAGAAGGGACCAUUU”: the “apparent Kd” value is 0.0306 µM under setting [1] and 0.0262 µM under setting [2].

For “ACAUGAGGAUCACCCAUGUAUAGAUUUGAAUGUUAAGUUACGUAGGAUAUCGUGUUUAGUAUGAUCGAGAAGGACGAUCUGAUA”, the “apparent Kd” value by setting is: under setting [3], 0.0258 µM; under setting [4], 0.0208 µM.

As for “CAGCUGAAAGUGAGGAUAUAGACUGCUUCGGCAGUCUAGAAGGCACAUGAGGAUCACCCAUGUCUCAACAGCUG”, the “apparent Kd” value is, setting by setting: under setting [1], 0.0166 µM; under setting [2], 0.0702 µM.

For “CUGUGACGGUGCGCAAGUGGACGGAGAAGGGUCACAUGAGGAUCACCCAUGUGGGCCUGCUAUUGACAGGAUAUCCGUUCGUAC”, the “apparent Kd” value is 0.00594 µM under setting [1] and 0.00646 µM under setting [2].

With “AGCUGUGGCCGAGGAUAUCUAAUAAUCUCAACCGAAAUAUAAUCGGACAUGAGGAUCACCCAUGUAGAGAAGGCGGUCUCAGCA”, the “apparent Kd” value by setting is: under setting [1], 0.0362 µM; under setting [2], 0.0928 µM.

In the case of “UUUUUACUUGUAGGAUAUGGAGACAUGAGGAUCACCCAUGUAUGAUAAGCUAAAUUAUGCUGUGGCCAGAAGGAUAUUAUUCUU”, the “apparent Kd” value under setting [3] turned out to be 0.0482 µM and the “apparent Kd” value under setting [4] came to 0.0537 µM.

With “AAAAAGACAGGAUAUACAUGAGGAUCACCCAUGUGAAAAAAAAAAAAAAAAAAAAAGUGUAGAAGGGUCAAAAA”, the “apparent Kd” value was found to be 0.0489 µM under setting [1] and 0.0354 µM under setting [2].

For “UCUGUUCAAGGAUAUGCGUAAUGUGUUACGGCACAAGGUCUACAUGAGGAUCACCCAUGUAGAAGGUGAUCAGA”, the “apparent Kd” value by setting is: under setting [1], 0.0208 µM; under setting [2], 0.0224 µM.

In the case of “GGUACUCAAAGAGUACCAAUACGAACAUGAGGAUCACCCAUGUAGGAUAUGCUACUCAAAGAGUAGCAGAAGGAUAUGAUCCAU”, the “apparent Kd” value runs as follows: under setting [1], 0.0772 µM; under setting [2], 0.105 µM.

Regarding “CCGACGAAAAUCGGGCUACAUGAGGAUCACCCAUGUGCUUCACAGGAUAUGGUACGUAGUGAGUUCCAGAAGGGUGAUUAAUCU”, the “apparent Kd” value under setting [3] is 0.205 µM and the “apparent Kd” value under setting [4] stood at 0.129 µM.

For “CGAUUAUUGAUCCAUUUUUUCAACAUGAGGAUCACCCAUGUGCAGGAUAUCGUGAUUAUUAUCAACGAGAAGGGCAAAUUCACG”, the “apparent Kd” value is, setting by setting: under setting [1], 0.0495 µM; under setting [2], 0.145 µM.

Take “GUAUAUAGUGUGAGGAUAUGCUGGUCCUUGGAUCAGCAGAAGGCACAUGAGGAUCACCCAUGUAGUUUAUUAUU”: the “apparent Kd” value by setting is: under setting [1], 0.025 µM; under setting [2], 0.0803 µM.

For the sequence “UUUUAGCGAGGAUAUACAUUUUUUUUAUUAUCCUCAUUAUUACAUGAGGAUCACCCAUGUAGAAGGCGCAUUUU”, the “apparent Kd” value is, setting by setting: under setting [1], 0.041 µM; under setting [2], 0.139 µM.

On to “GAACGAUUGCCUACAUGAGGAUCACCCAUGUGGCUGACAAGCAGAAGGGCGGGUUUCAUUCUCCCGUAGGAUAUGCGCGUUCCA”, for which the “apparent Kd” value is, setting by setting: under setting [3], 0.00689 µM; under setting [4], 0.00514 µM.

With “UCUGCCGCCGUGAGGAUAUGCCCGCAAAAACGCGGGCAGAAGGCACAUGAGGAUCACCCAUGUCCCGCGGUUUU”, the “apparent Kd” value was 0.0139 µM under setting [1] and 0.0336 µM under setting [2].

Take “CGAGUUUUUGAGAAGGCAUAUUAUAUUAUACCACAUGUUUACAUGAGGAUCACCCAUGUUUCCUAUGAGGAUAUCAGAAUAUCG”: the “apparent Kd” value amounted to 0.0118 µM under setting [1] and 0.01 µM under setting [2].

In the case of “UAUCGGGUGCGACUCGCAAGAGGGACAGAAGGCCAUCGACAUGAGGAUCACCCAUGUAACGAAAUGGAGGAUAUGUCUGGUCGA”, the “apparent Kd” value under setting [3] came to 0.0275 µM and the “apparent Kd” value under setting [4] came to 0.00565 µM.

In the case of “UGGUACUAGGGAGGAUAUGGGAAGAUACAUGAGGAUCACCCAUGUUUAAGAAGGCCGAGAGGCAACUAGAAGGCCCUAGUACCU”, the “apparent Kd” value by setting is: under setting [3], 0.396 µM; under setting [4], 0.016 µM.

As for “AUAUCUCUGUAAGGAUAUAGAUGGUGUAAGCCUCCGACAUGAGGAUCACCCAUGUUAUAUGUUGUCUAGAAGGUACAGUGUCGG”, the “apparent Kd” value by setting is: under setting [3], 1.11 µM; under setting [4], 0.898 µM.

As to “AAUUAGGUCACAGGAUAUACAACAUCCAAUGCUGUAGAAGGGUGUCACAAUCAUAGCUGACAUGAGGAUCACCCAUGUAUCCAC”, the “apparent Kd” value runs as follows: under setting [3], 0.202 µM; under setting [4], 0.106 µM.

With “UUGUAGUACGUAGGAUAUCAAUGAGGAUCACCCUGAGAAGGACGUGAGGACAUGAGGAUCACCCAUGUGGAUCACCCAUGUCAU”, the “apparent Kd” value is, setting by setting: under setting [1], 0.191 µM; under setting [2], 0.145 µM.

For “AGGAGACAUGAGGAUCACCCAUGUGAGAAGAGGCGAGGAUAUCGAAAAAAAAAAAAAAAACGAGAAGGCGCGAGAA”, the “apparent Kd” value is, setting by setting: under setting [3], 0.071 µM; under setting [4], 0.0393 µM.

As for “GGAUCCGCUUCCGCCACAUGAGGAUCACCCAUGUGUAUGAACAGAAGGGCGACCUCAAAGAGGGCGCAGGAUAUGUACUCGUAC”, the “apparent Kd” value was determined as 0.0783 µM under setting [3] and 0.0486 µM under setting [4].

With “UUGAUAAGGAGAGGAUAUGGACAUGAGGAUCACCCAUGUACAUGGGAAUAUUUACUGAAUUCUUACUAGAAGGCUUACAUAUUU”, the “apparent Kd” value runs as follows: under setting [1], 0.0157 µM; under setting [2], 0.0133 µM.

Regarding “AACUUGCGCACAGGAUAUCCACGGAGCGGACGUGGAGAAGGGUGACAUGAGGAUCACCCAUGUACGUAAGUCUGGAUCACUUCC”, the “apparent Kd” value by setting is: under setting [3], 0.116 µM; under setting [4], 0.0423 µM.

For the sequence “UUGGUACAUGAGGAUCACCCAUGUGGGUCGGUCGCAGGAUAUGCCCGUGGGCGCUUGCGGGCAGAAGGGUGCCGUA”, the “apparent Kd” value reads like this: under setting [3], 0.392 µM; under setting [4], 0.102 µM.

Regarding “AUUAUAUAGGAAGGAUAUAGAAUAUUAUUUUAACAUGAGGAUCACCCAUGUAACCUUAUGUGUAGCUAGAAGGUCCAUUUAUUA”, the “apparent Kd” value is 0.0975 µM under setting [1] and 0.153 µM under setting [2].

“GUUUAGUGAGGAUAUGUGGCGUGGAUCGAGCGCGGUCUGCUACAGAAGGCACAUGAGGAUCACCCAUGUUUCUC”: the “apparent Kd” value was 0.166 µM under setting [1] and 0.329 µM under setting [2].

For the sequence “UGGUACUAGGGAGGAUAUGGGAAGAUACAUGAGGAUCACCCAUGUUUAAGAAUGCCGAGCGGCAACUAGAAGGCCCUAGUACCU”, the “apparent Kd” value by setting is: under setting [3], 0.479 µM; under setting [4], 0.0208 µM.

Take “GAGUACUGAGGAUAUACAUGAGGAUCACCCAUGUGUUCCAGCUAGGAAACUAGCAAAAGUAGAAGGCAGUACUG”: the “apparent Kd” value runs as follows: under setting [1], 0.0195 µM; under setting [2], 0.156 µM.

On to “GGGUACAUCGGAGGAUAUCAUGUAAAUACAUGAGGAUCACCCAUGUCGAUGGAGACAUCGGAGAUCGAGAAGGCCGAUGUACCG”, for which the “apparent Kd” value under setting [3] came to 0.168 µM and the “apparent Kd” value under setting [4] is 0.294 µM.

For “UGGACUGGGCAGAAGGGACAUGAGGAUCACCCAUGUCUUGGGCUACUUCAGUCAGGAUAUGCCCAUUGAAUAUCCGAGCAUCAA”, the “apparent Kd” value is 0.0137 µM under setting [1] and 0.0774 µM under setting [2].

Take “AAACAGGGAGGAUAUACAUGAGGAUCACCCAUGUUCGAGCGUCCUUGAACUACCUCAGGUAGAAGGCCCUAAUU”: the “apparent Kd” value is, setting by setting: under setting [1], 0.372 µM; under setting [2], 0.112 µM.

As for “CAAUAUAACACAGGAUAUGUCUCGUUUACAUGAGGAUCACCCAUGUCCGAAACAGAAGGGUGACCCGAUAUAGGACGUUGGGUG”, the “apparent Kd” value turned out to be 0.0563 µM under setting [3] and 0.018 µM under setting [4].

For “GCUAAUAUUUUGUUAAAUGUAUUUUGAGAAGGCAUACACAUGAGGAUCACCCAUGUAAUUUGUAAUGAGGAUAUCAUGAUGUGC”, the “apparent Kd” value under setting [3] turned out to be 0.115 µM and the “apparent Kd” value under setting [4] stood at 0.0315 µM.

On to “CUCUCUGAUCGAGGAUAUCGAGCUUCCGCCCUUCGAGAAGGCGACAUGAGGAUCACCCAUGUAAGGAGGACACUCACUCACACG”, for which the “apparent Kd” value is, setting by setting: under setting [1], 0.0264 µM; under setting [2], 0.0225 µM.

One may read the apparent Kd as the concentration giving half-maximal binding under the conditions of the assay.
